Screening results from PubChem BioAssay.
Only some compounds are listed: those with a hit (about 6.8% of all), similar ones and a draw of the others.
AI-2 QS mod = Vibrio harveyi AI-2 quorum sensing modulators, primary screen, JMH597 strain, luminescence/OD600 ratio | activity change, % at 7.5 µM | AID 2094, 2009 | Vibrio harveyi JMH597 AI-2 luminescence/OD600 ratio, 9 h; hits give low values; strain lacks LuxN and CqsS sensors; 0 = neutral-control median | 300,000 tested, 0.4% active; in the data active = activity change below about -75%, passing the limit was not always enough;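 also: luminescence divided by OD600 gain over 9 h not by final OD600 alone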
HSF1 activator = HSF-1 activators, primary screen, NIH3T3-HGL cells, MG132 stress, luminescence, single point; 300,000 tested, 1.7% active; AID 504408, 2011; activation, % at 9 µM; NIH3T3-HGL HSF-1 luciferase reporter, 8 h; 100% = twice DMSO control signal;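 active = mean replicate activation of at least 50% with a set share of replicates each reaching 50%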;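 also: 0% = median of the neutral control wells and 100% = twice that signal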
ALR H2O2 inh = inhibitors of human ALR sulfhydryl oxidase, primary screen, biochemical, H2O2 detection, HRP-luminol luminescence, single point; FAD-linked sulfhydryl oxidase ALR (Homo sapiens), P55789; purified ALR, DTT oxidation; 290,000 tested, 3.8% active; inhibition, % (no concentration beside the values); AID 485317, 2010;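 active = mean replicate inhibition above about 79%, with every replicate also reaching it, limit read from the data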
Target sequence (P55789 whole entry, looked up): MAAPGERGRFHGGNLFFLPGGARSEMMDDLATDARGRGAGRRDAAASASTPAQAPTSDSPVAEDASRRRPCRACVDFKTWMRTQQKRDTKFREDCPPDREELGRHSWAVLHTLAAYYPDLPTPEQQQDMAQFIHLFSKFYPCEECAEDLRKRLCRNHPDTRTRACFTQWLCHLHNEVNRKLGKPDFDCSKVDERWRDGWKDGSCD
HSF1 inh = HSF1 inhibitors in luciferase reporter cells, primary screen, cell-based, NIH3T3, luminescence; AID 2098, 2009; 300,000 tested, 0.77% active; activity change, negative = inhibition, % at 7.5 µM (by protocol); NIH3T3-HGL HSE-luciferase, MG132-induced, luminescence 8 h; hits give low values;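 active = more than half of replicate wells show activity change below -50%, luminescence cut by over half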;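 also: luciferase reports HSF-1 transcriptional activity via heat shock element; 0% = median of DMSO wells and -100% = zero luminescence signal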
HCV core dimer = inhibitors of HCV core protein dimerization, primary screen, biochemical, TR-FRET, high-throughput; AID 1899, 2009; TR-FRET GST/Flag-core106 dimerization, 1536-well; 300,000 tested, 0.33% active; inhibition, % at 5 µM;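 active = inhibition above the mean of all tested compounds plus 3 SD, set per screening campaign, cut at about 45% in these data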
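System: GST/Flag-tagged HCV core106 proteins. Incubation: compound-protein-antibody incubation 4 h at 22.5 °C. Technique: HTRF with 340 nm excitation, 617/671 nm emission. Medium: KF-containing HEPES buffer, pH 7.45, DTT, CHAPS, BSA. Read-out: inhibition (%) from 671 over 617 nm ratio. Also added: Eu(K)-anti-GST 90 ng/mL plus XL665-anti-Flag 1 µg/mL.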
PHOSPHO1 inh = PubChem AID 1565 | recombinant PHOSPHO1, absorbance phosphatase assay | inhibition, % at 13.3 µM | 290,000 tested, 1.1% active; in the data active = inhibition above about 60%
Target sequence (Q8TCT1 whole entry, looked up): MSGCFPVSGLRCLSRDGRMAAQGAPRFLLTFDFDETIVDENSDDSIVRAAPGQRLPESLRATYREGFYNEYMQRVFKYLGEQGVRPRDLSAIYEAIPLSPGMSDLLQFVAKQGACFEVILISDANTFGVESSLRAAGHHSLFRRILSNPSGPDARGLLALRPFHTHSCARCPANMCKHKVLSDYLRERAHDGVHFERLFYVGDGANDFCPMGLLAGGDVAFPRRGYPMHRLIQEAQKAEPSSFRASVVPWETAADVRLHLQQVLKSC
Starred values were filed as active, the others as inactive.

For N=c1oc2ccccc2cc1-c1nc2ccccc2c(=O)[nH]1 the results were AI-2 QS mod 0, HSF1 activator 9, ALR H2O2 inh 94*, HSF1 inh -5, HCV core dimer 3 and PHOSPHO1 inh -2.
Screening N#CCCN(C(=O)COC(=O)C1=COCCO1)c1ccc(F)cc1 returned AI-2 QS mod 27, HSF1 activator -11, ALR H2O2 inh 1, HSF1 inh -2 and HCV core dimer 2.
CCOc1ccc(OCc2cccc(C(=O)N3CCCCCC3)c2)cc1 was read as AI-2 QS mod 14, HSF1 activator -40, HSF1 inh -35, HCV core dimer 18 and PHOSPHO1 inh 23.
CCOC(=O)c1c(C)[nH]c(C)c1S(=O)(=O)N1CCC(c2ccccc2)C1 (stereo unspecified) was read as AI-2 QS mod 19, HSF1 activator 23, ALR H2O2 inh -11, HSF1 inh 12, HCV core dimer 3 and PHOSPHO1 inh 17.
O=c1cc(-c2ccc(O)c(O)c2)oc2cc(O[C@@H]3O[C@H](CO)[C@@H](O)[C@H](O)[C@H]3O)cc(O)c12 was read as ALR H2O2 inh 99*.
For O=C(NCc1nc(-c2ccc(Cl)cc2)no1)c1ccc2c(c1)OCO2 the results were AI-2 QS mod -7, HSF1 activator 4, ALR H2O2 inh -11, HSF1 inh -8, HCV core dimer 6 and PHOSPHO1 inh 24.
For CCOC(=O)c1ccc(NC(=S)NC(=O)C2CCCC2)cc1 the results were AI-2 QS mod 17, HSF1 activator -80, ALR H2O2 inh 2, HSF1 inh -74*, HCV core dimer -7 and PHOSPHO1 inh 19.
`CCCC(c1nnnn1C(C)(C)C)N1CCN(c2ccccc2)CC1` (stereo unspecified) gave AI-2 QS mod 14, HSF1 activator 7, ALR H2O2 inh 98*, HSF1 inh -2, HCV core dimer -2 and PHOSPHO1 inh 41.
CN(C)S(=O)(=O)c1cccc(-c2nnc(SCc3cc(Cl)cc4c3OCOC4)n2N)c1 was read as AI-2 QS mod 19, HSF1 activator -7, ALR H2O2 inh -7, HSF1 inh 4, HCV core dimer 8 and PHOSPHO1 inh 99*.
For Nc1nc(CCl)nc(Nc2cccc3ccccc23)n1 the results were AI-2 QS mod 28, HSF1 activator -79, ALR H2O2 inh 13, HSF1 inh -77*, HCV core dimer 2 and PHOSPHO1 inh 29.
COC(=O)Nc1sc2c(c1C(N)=O)CCCCCC2 was read as AI-2 QS mod -3, HSF1 activator -23, ALR H2O2 inh 11, HSF1 inh -8, HCV core dimer 7 and PHOSPHO1 inh 69*.
Cc1cccc(-c2noc(-c3ccccc3C(=O)NCc3ccco3)n2)c1 was read as AI-2 QS mod 11, HSF1 activator 64*, ALR H2O2 inh 1, HSF1 inh 29, HCV core dimer 1 and PHOSPHO1 inh 3.
`COc1ccccc1Cc1nnc(NC(=O)C2CCN(C(=O)c3ccco3)CC2)s1` gave AI-2 QS mod 2, HSF1 activator 4, ALR H2O2 inh -2, HSF1 inh 5, HCV core dimer -9 and PHOSPHO1 inh 23.
Screening CSc1ncccc1C(=O)Nc1cccc(S(=O)(=O)N2CCCCCC2)c1 returned ALR H2O2 inh -22.
`CCc1c(O)nc(SCC(=O)N2CCOCC2)n(-c2ccccc2)c1=O` gave AI-2 QS mod 19, HSF1 activator 5, ALR H2O2 inh 96*, HSF1 inh -9, HCV core dimer 4 and PHOSPHO1 inh 9.
`CCCCN(C(=O)c1cccc(-n2cccc2)c1)c1c(N)n(Cc2ccccc2)c(=O)[nH]c1=O` gave AI-2 QS mod 19, HSF1 activator -2, ALR H2O2 inh 0, HSF1 inh 3 and HCV core dimer 48*.
`Cc1ncc([N+](=O)[O-])n1CC(=O)NCCc1ccccc1` gave AI-2 QS mod -2, HSF1 activator -70, ALR H2O2 inh 19, HSF1 inh -62*, HCV core dimer -3 and PHOSPHO1 inh -12.
`Cc1ccc(Cl)c(OCC(=O)NCC(c2cccs2)N2CCOCC2)c1` (stereo unspecified) gave AI-2 QS mod -8, HSF1 activator -5, ALR H2O2 inh -2, HSF1 inh 0 and HCV core dimer -6.
Screening CC(C)Nc1nc(NC(C)C)nc(N(C)n2cnnc2)n1 returned AI-2 QS mod 15, HSF1 activator -15, ALR H2O2 inh -3, HSF1 inh 3, HCV core dimer 0 and PHOSPHO1 inh 94*.
For CC(=O)NC(=S)Nc1ccccc1N1CCCCC1 the results were AI-2 QS mod 7, HSF1 activator -10, ALR H2O2 inh 20, HSF1 inh 0, HCV core dimer 0 and PHOSPHO1 inh 19.
For COc1ccc(S(=O)(=O)Nc2nc3ccccc3nc2Nc2cccc(C(=O)O)c2)cc1 the results were AI-2 QS mod 7, HSF1 activator 19, ALR H2O2 inh 98*, HSF1 inh -3, HCV core dimer -13 and PHOSPHO1 inh 24.
For O=c1c2ccccc2nc(COc2ccccc2)n1/N=C/c1cn[nH]c1-c1ccccc1 the results were AI-2 QS mod 10, HSF1 activator 4, ALR H2O2 inh 0, HSF1 inh -18, HCV core dimer 5 and PHOSPHO1 inh -9.
Screening Cc1c(Br)cnn1C(C)C(=O)N1CCN(c2ccccc2F)CC1 (stereo unspecified) returned ALR H2O2 inh -6.
Cc1ccc(NC(=O)CSC(N)=O)cc1Cl was read as AI-2 QS mod 11, HSF1 activator 20, ALR H2O2 inh 100*, HSF1 inh 11, HCV core dimer -1 and PHOSPHO1 inh -9.
`COc1ccc(OCCC(=O)Nc2cc(C)on2)cc1` gave AI-2 QS mod 22, HSF1 activator -9, ALR H2O2 inh -17, HSF1 inh -8, HCV core dimer -7 and PHOSPHO1 inh 18.
`CN1CCN(S(=O)(=O)c2ccc(N)cc2)CC1` gave AI-2 QS mod 29, HSF1 activator 1, ALR H2O2 inh 96*, HSF1 inh -2, HCV core dimer 3 and PHOSPHO1 inh -15.
For COCCNC(=O)C(c1ccc(C)cc1)N(Cc1ccco1)C(=O)CCC(=O)Nc1ccccn1 (stereo unspecified) the results were AI-2 QS mod -1, HSF1 activator -18, HSF1 inh -4, HCV core dimer -16 and PHOSPHO1 inh 2.
